L major viab = Leishmania major promastigote growth inhibition, primary screen | Leishmania major promastigotes, resazurin fluorescence viability | inhibition, % at 10 µM | hit rate 9% among 200,000 | AID 1063, 2008; in the data active means inhibition above about 50%;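 further: promastigotes grown with compound for 44 hours at 28 °C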
KCC2 mod = KCC2 cotransporter modulators, thallium flux, primary screen, cell-based, HEK293 KCC2, FluoZin-2 fluorescence, MLSMR; Solute carrier family 12 member 5 (Homo sapiens), Q9H2X9; KCC2 cells, thallium flux FluoZin-2 fluorescence; B-score of Tl+ flux slope (higher = more flux/activation; lower = inhibition) at 10 µM; hit rate 2.2% among 190,000; AID 1456, 2008;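 active means thallium flux slope and its plate-corrected score both differing from the plate sample mean at a set confidence after two filtering rounds, in either direction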;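 further: slope of fluorescence scaled to starting intensity during 10 to 20 s after thallium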
Diaph act CS = compounds boosting diaphorase resazurin reduction – biochemical, uHTS, resorufin fluorescence, counter-screen for diaphorase-coupled primary assays, primary screen; Diaphorase/resazurin coupled assay, 16 min; active compounds read high; 1 = vehicle wells, 0 = NADH-free wells; activation factor at 20 µM; hit rate 0.005% among 190,000;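 active means diaphorase activity raised at least twofold by the compound at 20 µM; inactive means activation factor below 2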
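Assay system: bacterial diaphorase enzyme (C. kluyveri) / Input: enzyme 0.07 U/mL final / Medium: 50 mM HEPES pH 7.4 with 4.542 mM MgCl2, 0.005% Tween 20 / Doses: single compound dose of 20 µM, 1% DMSO final / Incubation: 16 min enzyme reaction, ambient temperature / Signal: fluorescence, excitation 544 nm and emission 590 nm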
ROMK primary = ROMK potassium channel modulators, primary screen, cell-based, thallium flux, MLSMR library; ATP-sensitive inward rectifier potassium channel 1 (Homo sapiens), P48048; B-score at 10 µM; Tet-inducible ROMK, thallium flux fluorescence; actives lie on both sides; hit rate 2% among 130,000;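 active means signal ratio slope over the read window, or its plate-corrected B-score, at least 3 SD from the plate mean, either direction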;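 further: B-score of the F/F0 ratio slope over 7 to 12 s after thallium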
Target sequence (P48048 whole entry, looked up): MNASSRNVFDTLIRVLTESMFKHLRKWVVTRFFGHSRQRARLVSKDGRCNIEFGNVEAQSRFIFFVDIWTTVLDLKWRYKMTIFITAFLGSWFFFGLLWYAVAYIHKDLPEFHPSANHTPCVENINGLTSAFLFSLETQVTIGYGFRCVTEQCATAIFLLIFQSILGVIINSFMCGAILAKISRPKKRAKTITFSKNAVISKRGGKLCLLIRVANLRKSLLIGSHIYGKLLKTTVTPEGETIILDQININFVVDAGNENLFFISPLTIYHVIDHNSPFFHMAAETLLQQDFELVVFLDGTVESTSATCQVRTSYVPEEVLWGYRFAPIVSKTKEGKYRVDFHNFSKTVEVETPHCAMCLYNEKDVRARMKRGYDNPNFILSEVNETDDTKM
WT yeast gro inh = growth inhibition of WT strain, primary screen, mitochondrial fusion inhibitor project, WT and mutant strains, chemical genetic; mitochondrial fusion phenotypic screen; AID 1362, 2008; inhibition, % at 10 µM; hit rate 2.1% among 190,000; in the data active means inhibition above about 58%; tested in S. cerevisiae
Diaphorase inh = diaphorase inhibitors and chemical oxidizers, primary screen, counter-screen for diaphorase-coupled primary assays, biochemical, uHTS, resorufin fluorescence; AID 1217, 2008; diaphorase resazurin-to-resorufin fluorescence, NADH, 16 min; bacterial (C. kluyveri) enzyme, not human; hit rate 0.69% among 190,000; inhibition, % at 20 µM;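 active means primary screen inhibition at 20 µM above a set limit, cut at about 50% in these data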;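 further: plate controls were DMSO with full reaction for no effect and wells lacking NADH for full effect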
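material = Clostridium kluyveri diaphorase enzyme | amount = 0.14 U/mL diaphorase, enzyme working solution | schedule = incubation 16 min, room temperature | detection = fluorescence of resorufin formed from resazurin, Ex 544/Em 590 nm | benchmarks = positive control minus NADH, DMSO neutral control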
ROMK hit retest = ROMK channel modulator hit retest, confirmation, cell-based, thallium flux, duplicate, resupplied hits; shares compounds with ROMK primary; fluorescence ratio; active compounds read low; normalized thallium flux (F/F0 slope) at 10 µM; hit rate 54% among 3,000;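 active means Flux at 10 µM at least 3 SD below or above vehicle control mean in one or both replicates; inconclusive means no clear call, values can overlap the other calls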
* marks the source's active call; other numbers are inactive results; ? = inconclusive; · = no result given. Hits are enriched below; roughly 12% of the tested compounds scored in any of these assays.

SMILES | L major viab | KCC2 mod | Diaph act CS | ROMK primary | WT yeast gro inh | Diaphorase inh | ROMK hit retest
CC(=O)c1c(C)[nH]c(C(=O)OCC(=O)c2c(N)n(C)c(=O)n(C)c2=O)c1C | -8 | 1 | 1 | -0.98 | 9 | 4 | ·
CCC(C)NC(=O)c1cc(Sc2nnc(C)s2)nc2ccccc12 (stereo not given) | -6 | 0.33 | 1 | · | 4 | 3 | ·
O=C(NCc1cccs1)C1CCCN1C(=O)Nc1ccc(Cl)cc1 (stereo not given) | 9 | -0.9 | 1 | -0.49 | 4 | 0 | ·
Cc1nc2ccccc2nc(=O)c1NNc1ccccc1 | 0 | -2.3 | 0.8 | 6.4* | 3 | 16 | ?
O=C(/C=C\c1cccs1)c1c(O)ccc2ccc(=O)oc12 | 30 | -2.1 | 1 | -5* | 12 | 3 | 0.05*
CCCc1nc2oc3ccccc3c(=O)c2c(=O)n1CCCOC | · | 0.097 | · | · | · | · | ·
COc1cccc2c1OC1(C)CC2NC(=O)N1c1cccc(C(=O)Nc2ccc3c(c2)OCCO3)c1 (stereo not given) | -3 | -0.33 | 0.9 | -0.42 | 13 | 8 | ·
COc1ccccc1Oc1ccc(S(=O)(=O)NCc2ccccn2)cc1 | 52* | · | 0.9 | -2.7* | 1 | 12 | 0.073
O=c1cc(-c2ccc(O)cc2)oc2ccc(O)cc12 | -2 | -0.62 | 1 | 2.5* | -12 | 2 | 0.078
C=CCC(CC=C)(NC(=O)c1ccccc1C(=O)O)c1ccccc1 | 27 | 0.34 | 0.8 | -0.64 | -11 | 15 | ·
COc1cc(CNCCN2CCOCC2)ccc1OCc1ccc(Cl)cc1Cl | 100* | 0.083 | 1 | · | -7 | 3 | 0.055*
CCCCCc1ccc(OCCC[n+]2ccccc2)c(CCCCC)c1 | · | 0.39 | · | · | · | · | 0.06*
O=[N+]([O-])c1ccc2c(c1)nc1n2CCN(c2ccccc2)C1 | · | 0.35 | · | · | · | · | 0.072
COc1ccc(C(=O)NN2C(=O)C3CCC(C)(C2=O)C3(C)C)cc1 (stereo not given) | -5 | -0.79 | 1 | · | -3 | -1 | ·
CCN(CC)c1ccc(/C=N/NC(=O)c2cnccn2)cc1 | 4 | 0.57 | 0.9 | 3.7* | 7 | 8 | 0.1*
O=C1c2ccccc2C(=O)N1CCCCN(C(=O)c1ccc([N+](=O)[O-])cc1)c1ccc(Cl)cc1 | 43 | -0.4 | 0.8 | · | 23 | 15 | ·
FC(F)(F)c1cnc(COc2cc(Cl)cc(Cl)c2)c(Cl)c1 | · | -0.17 | · | · | · | · | 0.079
C/C(=N\NC(=O)c1cccc([N+](=O)[O-])c1)c1cccc(NC(=O)C2CC2)c1 | 15 | · | 0.9 | · | -10 | 10 | ·
Cc1ccc(CN2CCC(c3nc4ccc(Cl)cc4[nH]3)CC2)cc1 | 92* | · | 1 | · | 1 | -4 | ?
C=CCN(C(=O)C1=NN(C2CCS(=O)(=O)C2)C(=O)CC1)c1nc(-c2ccc([N+](=O)[O-])cc2)cs1 (stereo not given) | 6 | 0.24 | 0.9 | -0.73 | 5 | 6 | ·
COc1cccc(-c2csc(N3CCN(C(=O)C4CCCCC4)CC3)n2)c1 | -4 | -1.1 | 0.8 | · | 51 | 17 | ?
CCOc1ccccc1Nc1nnc(SCc2nnc(-c3cc(OC)c(OC)c(OC)c3)o2)s1 | 12 | -0.36 | 0.6 | -1.4 | 20 | 42 | ·
Cc1ccc(N=Nc2c(C)[nH][nH]c2=O)c(C)c1 | 4 | -0.51 | 0.8 | 1.3* | -6 | 18 | 0.088
CNC(=S)N1N=C(c2ccc(C)cc2)CC1c1ccc(OC)c(OC)c1 (stereo not given) | 14 | 0.028 | 0.8 | -0.42 | 23 | 24 | ·
O=C(CSc1nnnn1C1CC2CCC1C2)Nc1ccnc2ccccc12 (stereo not given) | 2 | -0.43 | 0.8 | · | 14 | 20 | ?
SMILES | L major viab | KCC2 mod | Diaph act CS | ROMK primary | WT yeast gro inh | Diaphorase inh | ROMK hit retest
Oc1c(C=NCc2ccc(F)cc2)[nH]c2ccc(Br)c(Cl)c12 | 27 | · | 0.7 | -5.2* | · | 26 | 0.047*
Cc1ccc(SC(C)C(=O)NCc2ccncc2)cc1 (stereo not given) | -1 | 0.52 | 0.9 | 2.5* | -10 | 6 | 0.084
COc1cnc(-c2ccccn2)nc1Sc1ccccc1 | 100* | · | 1 | -3 | 59 | 2 | ?
O=S(=O)(c1ccccc1)c1nc(-c2ccco2)oc1N1CCCCCC1 | 9 | -0.66 | 0.7 | -2.8* | 35 | 25 | 0.072
CC1(C)CC(=O)C2=C(C1)OC(N)=C(C#N)C2c1ccccc1 (stereo not given) | -3 | -0.7 | 0.9 | · | 9 | 11 | ·
Cc1ccccc1NC(=S)N(CCCN1CCC(C)CC1)Cc1ccco1 | 13 | 0.42 | 0.9 | -2.5* | 3 | 10 | 0.066*
Fc1ccc2[nH]c3c(N4CCN(c5ccccc5)CC4)ncnc3c2c1 | 22 | 0.095 | 0.8 | -0.48 | 27 | 24 | 0.076
Cc1ccc(-n2ncc(C(=O)Nc3cc(Cl)ccc3C)c2C2CCNCC2)cc1C | -10 | -0.72 | 0.8 | -3.2* | 5 | 17 | 0.045*
COCCNC(=O)CSC1=N/C(=C/c2ccc(Cl)c(Cl)c2)C(=O)N1c1ccccc1F | 24 | -0.52 | 0.8 | · | 14 | 22 | 0.077
Cc1ccc(OCc2nnc(SCC(=O)C(C)(C)C)n2Cc2ccco2)cc1 | 48 | · | 0.9 | -3.6* | -9 | 13 | 0.075
Cn1cccc1/C=C1\SC(=Nc2cccc(O)c2)NC1=O | · | -2.3 | · | -2.3* | · | · | 0.075
CCc1cc2cc3c(cc2nc1SCC(=O)Nc1cc(C)on1)OCO3 | -4 | 1.2 | 1 | · | -57 | -4 | 0.073
CC(C)Cn1c(C(C)C)nc([N+](=O)[O-])c1Sc1ccc(Cl)cn1 | 41 | -1.3 | 0.8 | 0.017 | -3 | 16 | ·
CN(CCOc1ccc(Cl)cc1)c1ccc(S(=O)(=O)N2CCCCC2)cn1 | 7 | 1.5 | 0.9 | -4.4* | 15 | 12 | ?
Cc1ccc(NC(=S)NCC2CCN(C(C)c3ccccc3)C2)cc1C (stereo not given) | 82* | -0.36 | 1 | -4.2* | 15 | 2 | 0.059*
O=C(CCn1c(=O)oc2ccccc21)N1CCN(C(c2ccccc2)c2ccccc2)CC1 | 25 | · | 1 | -2.8* | 9 | -3 | 0.059*
NC(=O)NC(CC(=O)NCCc1ccc(S(N)(=O)=O)cc1)c1ccccc1Cl (stereo not given) | · | 0.41 | · | · | · | · | ·
O=C(C[n+]1cccc(CNC(=O)c2ccc(OC(F)F)cc2)c1)Nc1ccc(SC(F)F)cc1 | -2 | -0.51 | 1.1 | -4* | 2 | -12 | 0.071
Cc1snc(S(=O)(=O)/C(C#N)=N/Nc2ccc(C(F)(F)F)cc2)c1C#N | -5 | 0.0076 | 0.9 | 3.8* | -3 | 6 | 0.1*
COc1cccc(-c2nc(C=O)cs2)c1 | 17 | -0.044 | 1.1 | 4.4* | -39 | -7 | 0.1*
CCOC(=O)CCS(=O)(=O)c1nc(-c2ccccc2)cc(C(F)(F)F)n1 | 8 | 0.036 | 1 | -4.4* | 33 | 4 | 0.055*
O=S(=O)(c1ccc(Oc2ccc(Cl)cc2)c(S(=O)(=O)N2CCCCC2)c1)N1CCCCC1 | 2 | 0.22 | 0.8 | · | 12 | 21 | 0.064*
